Data: ChEMBL document CHEMBL3817731, “Synthesis and investigation of novel benzimidazole derivatives as antifungal agents” (Bioorg Med Chem, 2016)
≈ marks a conversion by molar mass, not a printed value.

Key:
Candida albicans [1] = assay: Antifungal activity against Candida albicans ATCC 64124 after 48 hrs by CLSI M27-A3 method; assay type: functional; settings: ATCC 64124, 48 h
Candida albicans [2] = assay: Antifungal activity against Candida albicans ATCC MYA-2876 after 48 hrs by CLSI M27-A3 method; assay type: functional; settings: ATCC MYA-2876, 48 h
Candida albicans [3] = assay: Antifungal activity against Candida albicans ATCC MYA-90819 after 48 hrs by CLSI M27-A3 method; assay type: functional; settings: ATCC MYA-90819, 48 h
Candida albicans [4] = assay: Antifungal activity against Candida albicans ATCC MYA-2310 after 48 hrs by CLSI M27-A3 method; assay type: functional; settings: ATCC MYA-2310, 48 h
Candida albicans [5] = assay: Antifungal activity against Candida albicans ATCC MYA-1237 after 48 hrs by CLSI M27-A3 method; assay type: functional; settings: ATCC MYA-1237, 48 h
Candida albicans [6] = assay: Antifungal activity against Candida albicans ATCC 10231 after 48 hrs by CLSI M27-A3 method; assay type: functional; settings: ATCC 10231, 48 h
Candida albicans [7] = assay: Antifungal activity against Candida albicans ATCC MYA-1003 after 48 hrs by CLSI M27-A3 method; assay type: functional; settings: ATCC MYA-1003, 48 h
Nakaseomyces glabratus = assay: Antifungal activity against Candida glabrata ATCC 2001 after 48 hrs by CLSI M27-A3 method; assay type: functional; settings: CBS 138, 48 h
Pichia kudriavzevii = assay: Antifungal activity against Candida krusei ATCC 6258 after 48 hrs by CLSI M27-A3 method; assay type: functional; settings: ATCC 6258, 48 h
Candida parapsilosis = assay: Antifungal activity against Candida parapsilosis ATCC 22019 after 48 hrs by CLSI M27-A3 method; assay type: functional; settings: Lodderomyces parapsilosis, ATCC 22019, 48 h
Aspergillus flavus = assay: Antifungal activity against Aspergillus flavus ATCC MYA-3631 after 48 hrs by CLSI M38-A2 method; assay type: functional; settings: ATCC MYA-3631, 48 h
Aspergillus nidulans = assay: Antifungal activity against Aspergillus nidulans ATCC 38163 after 48 hrs by CLSI M38-A2 method; assay type: functional; settings: ATCC 38163, 48 h
Aspergillus terreus = assay: Antifungal activity against Aspergillus terreus ATCC MYA3633 after 48 hrs by CLSI M38-A2 method; assay type: functional; settings: ATCC MYA3633, 48 h
A549 = assay: Cytotoxicity against human A549 cells assessed as reduction in cell survival after 24 hrs by resazurin assay; assay type: cell-based; settings: A549, 24 h
Summary of the method: (§1)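 Human A549 cells treated 24 h; BEAS 2B cells treated 6 h or 24 h. DMSO-treated cells served as negative control and Triton X-treated cells as positive control. Read-out was cell survival.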

[8] = Cytotoxicity against human BEAS2B cells assessed as reduction in cell survival after 6 hrs by resazurin assay; assay type: cell-based; settings: beas-2b; summary of the method: as §1
[9] = Cytotoxicity against human BEAS2B cells assessed as reduction in cell survival after 24 hrs by resazurin assay; assay type: cell-based; settings: BEAS-2B; summary of the method: as §1

Row | MIC (Candida albicans [1]) | MIC (Candida albicans [2]) | MIC (Candida albicans [3]) | MIC (Candida albicans [4]) | MIC (Candida albicans [5]) | MIC (Candida albicans [6]) | MIC (Candida albicans [7]) | MIC (Nakaseomyces glabratus) | MIC (Pichia kudriavzevii) | MIC (Candida parapsilosis) | MIC (Aspergillus flavus) | MIC (Aspergillus nidulans) | MIC (Aspergillus terreus) | Compound | IC50 (A549) | Activity [8] | IC50 [9]
1 | > 31.2 µg/mL | > 31.2 µg/mL | > 31.2 µg/mL | > 31.2 µg/mL | > 31.2 µg/mL | > 31.2 µg/mL | > 31.2 µg/mL | > 31.2 µg/mL | > 31.2 µg/mL | > 31.2 µg/mL | > 31.2 µg/mL | > 31.2 µg/mL | > 31.2 µg/mL | CCCCCN1CCN(c2ccc3nc(-c4ccc5nc(-c6ccc(OCC)cc6)[nH]c5c4)[nH]c3c2)CC1 | – | – | –
2 | 31.2 µg/mL (≈ 71.1 µM) | 15.6 µg/mL (≈ 35.6 µM) | 15.6 µg/mL (≈ 35.6 µM) | 7.8 µg/mL (≈ 17.8 µM) | 15.6 µg/mL (≈ 35.6 µM) | 15.6 µg/mL (≈ 35.6 µM) | > 31.2 µg/mL | 3.9 µg/mL (≈ 8.89 µM) | 31.2 µg/mL (≈ 71.1 µM) | 3.9 µg/mL (≈ 8.89 µM) | 31.2 µg/mL (≈ 71.1 µM) | 15.6 µg/mL (≈ 35.6 µM) | 15.6 µg/mL (≈ 35.6 µM) | COc1ccc(-c2nc3cc(-c4nc5cc(N6CCN(C)CC6)ccc5[nH]4)ccc3[nH]2)cc1 | 0.98 µg/mL (≈ 2.23 µM) | Non-toxic | 1.95 µg/mL (≈ 4.45 µM)
3 | 15.6 µg/mL (≈ 33.4 µM) | 15.6 µg/mL (≈ 33.4 µM) | 15.6 µg/mL (≈ 33.4 µM) | 15.6 µg/mL (≈ 33.4 µM) | 15.6 µg/mL (≈ 33.4 µM) | 15.6 µg/mL (≈ 33.4 µM) | > 31.2 µg/mL | 31.2 µg/mL (≈ 66.9 µM) | 15.6 µg/mL (≈ 33.4 µM) | 3.9 µg/mL (≈ 8.36 µM) | > 31.2 µg/mL | 15.6 µg/mL (≈ 33.4 µM) | 15.6 µg/mL (≈ 33.4 µM) | CCOc1ccc(-c2nc3ccc(-c4nc5ccc(N6CCN(CC)CC6)cc5[nH]4)cc3[nH]2)cc1 | – | – | –
4 | > 31.2 µg/mL | > 31.2 µg/mL | > 31.2 µg/mL | > 31.2 µg/mL | > 31.2 µg/mL | > 31.2 µg/mL | > 31.2 µg/mL | > 31.2 µg/mL | > 31.2 µg/mL | > 31.2 µg/mL | > 31.2 µg/mL | > 31.2 µg/mL | > 31.2 µg/mL | C#CCOc1ccc(-c2nc3ccc(N4CCN(C)CC4)cc3[nH]2)cc1 | – | – | –
5 | > 31.2 µg/mL | > 31.2 µg/mL | > 31.2 µg/mL | > 31.2 µg/mL | > 31.2 µg/mL | > 31.2 µg/mL | > 31.2 µg/mL | 7.8 µg/mL (≈ 17.2 µM) | 31.2 µg/mL (≈ 68.9 µM) | 7.8 µg/mL (≈ 17.2 µM) | > 31.2 µg/mL | > 31.2 µg/mL | > 31.2 µg/mL | CCN1CCN(c2ccc3nc(-c4ccc5nc(-c6ccc(OC)cc6)[nH]c5c4)[nH]c3c2)CC1 | – | – | –
6 | 31.2 µg/mL (≈ 68.9 µM) | 31.2 µg/mL (≈ 68.9 µM) | 31.2 µg/mL (≈ 68.9 µM) | 31.2 µg/mL (≈ 68.9 µM) | 31.2 µg/mL (≈ 68.9 µM) | 31.2 µg/mL (≈ 68.9 µM) | 31.2 µg/mL (≈ 68.9 µM) | 7.8 µg/mL (≈ 17.2 µM) | 31.2 µg/mL (≈ 68.9 µM) | 7.8 µg/mL (≈ 17.2 µM) | > 31.2 µg/mL | 7.8 µg/mL (≈ 17.2 µM) | 15.6 µg/mL (≈ 34.5 µM) | CCCN1CCN(c2ccc3nc(-c4ccc5nc(-c6ccc(O)cc6)[nH]c5c4)[nH]c3c2)CC1 | – | – | –
7 | > 31.2 µg/mL | > 31.2 µg/mL | > 31.2 µg/mL | > 31.2 µg/mL | > 31.2 µg/mL | > 31.2 µg/mL | > 31.2 µg/mL | > 31.2 µg/mL | > 31.2 µg/mL | > 31.2 µg/mL | > 31.2 µg/mL | > 31.2 µg/mL | > 31.2 µg/mL | CCCCCCCCCCCCOc1ccc(-c2nc3ccc(-c4nc5ccc(N6CCN(C)CC6)cc5[nH]4)cc3[nH]2)cc1 | – | – | –

Row | Compound | MIC (Candida albicans [1]) | MIC (Candida albicans [2]) | MIC (Candida albicans [3]) | MIC (Candida albicans [4]) | MIC (Candida albicans [5]) | MIC (Candida albicans [6]) | MIC (Candida albicans [7]) | MIC (Nakaseomyces glabratus) | MIC (Pichia kudriavzevii) | MIC (Candida parapsilosis) | MIC (Aspergillus flavus) | MIC (Aspergillus nidulans) | MIC (Aspergillus terreus) | IC50 (A549) | Activity [8] | IC50 [9]
8 | C[C@@H](c1ncncc1F)[C@](O)(Cn1cncn1)c1ccc(F)cc1F [VORICONAZOLE] | 3.9 µg/mL (≈ 11.2 µM) | 1.95 µg/mL (≈ 5.58 µM) | 1.95 µg/mL (≈ 5.58 µM) | 0.975 µg/mL (≈ 2.79 µM) | 7.8 µg/mL (≈ 22.3 µM) | – | 1.95 µg/mL (≈ 5.58 µM) | – | 0.12 µg/mL (≈ 0.344 µM) | < 0.03 µg/mL | – | 0.03 µg/mL (≈ 0.0859 µM) | 0.12 µg/mL (≈ 0.344 µM) | – | – | –
9 | CCC(C)n1ncn(-c2ccc(N3CCN(c4ccc(OCC5COC(Cn6cncn6)(c6ccc(Cl)cc6Cl)O5)cc4)CC3)cc2)c1=O (centres undefined) [ITRACONAZOLE] | > 62.5 µg/mL | 7.8 µg/mL (≈ 11.1 µM) | 31.2 µg/mL (≈ 44.2 µM) | 31.2 µg/mL (≈ 44.2 µM) | 31.2 µg/mL (≈ 44.2 µM) | 0.5 µg/mL (≈ 0.709 µM) | 31.2 µg/mL (≈ 44.2 µM) | – | 0.48 µg/mL (≈ 0.68 µM) | 0.12 µg/mL (≈ 0.17 µM) | 0.48 µg/mL (≈ 0.68 µM) | 0.195 µg/mL (≈ 0.276 µM) | 0.975 µg/mL (≈ 1.38 µM) | – | – | –
10 | CC[C@@H]([C@H](C)O)n1ncn(-c2ccc(N3CCN(c4ccc(OC[C@@H]5CO[C@@](Cn6cncn6)(c6ccc(F)cc6F)C5)cc4)CC3)cc2)c1=O [POSACONAZOLE] | > 62.5 µg/mL | 7.8 µg/mL (≈ 11.1 µM) | 31.2 µg/mL (≈ 44.5 µM) | 31.2 µg/mL (≈ 44.5 µM) | 15.6 µg/mL (≈ 22.3 µM) | 0.5 µg/mL (≈ 0.713 µM) | 15.6 µg/mL (≈ 22.3 µM) | 0.12 µg/mL (≈ 0.171 µM) | 0.06 µg/mL (≈ 0.0856 µM) | < 0.03 µg/mL | 0.24 µg/mL (≈ 0.342 µM) | 0.195 µg/mL (≈ 0.278 µM) | 0.48 µg/mL (≈ 0.685 µM) | – | – | –
